CRFBP-R2 agonist: agonists of CRF-BP/CRF-R2 complex, primary screen, cell-based, HEK293, calcium dye fluorescence, uHTS | 0.46% of 350,000 active | calcium dye fluorescence (FLIPR); percent of saturating CRF peptide response | activation, % at 13.2 µM | CRF-binding protein / CRF receptor 2 complex (human);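 active = activation of at least 50%, plus an integration ratio under a set limit after plate pattern correction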;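 also: plate controls were neutral control wells without compound for no effect and CRF at EC100 for full effect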
CRFR2-BP antag: antagonists of CRF-BP/CRF-R2 complex, primary screen, cell-based, HEK293, calcium dye fluorescence, uHTS; inhibition, % at 11.8 µM; 0.59% of 350,000 active; CRF-induced calcium fluorescence;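 active = inhibition of the ligand-induced calcium signal above about 50% at the single tested concentration, limit read from the data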
TAAR1 agonist: human TAAR1 agonists, primary screen, Fluo-8 calcium fluorescence, CHO RD-HGA16 cells. 0.99% of 360,000 active. Trace amine-associated receptor 1 (Homo sapiens), Q96RJ0. vehicle wells 0%, saturating PEA agonist 100%. activation, % at 3 µM. AID 624467, 2012;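 active = activation above the mean activation of all test compounds in the run plus 3 SD, cut at about 38% in these data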
Target sequence (Q96RJ0 whole entry, looked up): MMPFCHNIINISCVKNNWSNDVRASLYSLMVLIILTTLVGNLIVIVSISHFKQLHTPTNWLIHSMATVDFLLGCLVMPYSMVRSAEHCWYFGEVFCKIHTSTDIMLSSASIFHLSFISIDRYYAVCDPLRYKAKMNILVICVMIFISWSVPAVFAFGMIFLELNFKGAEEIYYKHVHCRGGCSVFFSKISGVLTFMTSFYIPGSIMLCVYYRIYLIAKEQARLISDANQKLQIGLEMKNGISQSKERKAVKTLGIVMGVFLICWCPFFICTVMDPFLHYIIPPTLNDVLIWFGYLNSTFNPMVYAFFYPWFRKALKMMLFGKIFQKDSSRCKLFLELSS
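Test system: RD-HGA16 (CHO) cells co-expressing Gα16 and hTAAR1 / Benchmarks: DMSO vehicle as 0%, PEA at EC100 as 100% / Repeats: no replicates (n 1) / Measure: % activation from peak over basal fluorescence ratio, DMSO-to-PEA scaled / Timing: 17-24 h plating, Fluo-8 75 min 37 °C, 30 min RT / Technique: kinetic Fluo-8 calcium fluorescence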
TAAR1 antag: human TAAR1 antagonists, primary screen, Fluo-8 calcium fluorescence, CHO RD-HGA16 cells; Trace amine-associated receptor 1 (Homo sapiens), Q96RJ0; inhibition, % at 3 µM; antagonist; 1.5% of 360,000 active;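 active = inhibition above a per-plate cutoff, the mean inhibition of test compounds on that plate plus 3 SD, cut at about 49% in these data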;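 also: 0% = DMSO plus EC80 beta-PEA response and 100% = DMSO alone without agonist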
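Test system: CHO RD-HGA16 cells bearing hTAAR1 | Reagent: β-PEA, EC80 | Compound dosing: 3 µM, single point | Schedule: Dye loading 75 min at 37 °C, then 30 min room temperature | Signal: Calcium fluorescence with Fluo-8 | Evaluation: Percent inhibition of PEA-evoked calcium signal, max/basal emission ratio | Control set: DMSO-only wells and EC80 β-PEA-stimulated wells | Repeats: Singlicate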
ANO1 block: TMEM16A chloride channel inhibitors, primary screen, cell-based, HTS. Anoctamin-1 (Mus musculus), Q8BHY3. HEK293 TMEM16A/YFP iodide influx fluorescence, ionomycin. normalized B-score (activity score, 25-100; higher = stronger inhibition) at 10 µM. 1.2% of 310,000 active. AID 588511, 2011;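 active = ratio plate-corrected score three or more library SD toward inhibition, starting fluorescence score within five deviations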;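 also: score derived from kinetic fluorescence span divided by baseline fluorescence per well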
TMEM16A act: TMEM16A chloride channel activators or potentiators, primary screen, cell-based, HTS. Anoctamin-1 (Mus musculus), Q8BHY3. HEK293 TMEM16A/YFP-H148Q/I152L, iodide quench fluorescence; stronger effect = lower value. B-score at 10 µM. 0.3% of 340,000 active. AID 623877, 2012;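 active = fluorescence-ratio B-score plate-corrected deviation score at least 3 library SD below zero, with starting fluorescence score within 5 deviations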;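 also: channel opened by trigger with iodide after compound preincubation; score built on the fluorescence ratio of max minus min over baseline; more negative score means more quench and so TMEM16A activation or potentiation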
* = called active by the depositor; i = inactive; . = not tested or not shown. Only some compounds are listed: those with a hit (about 3.9% of all), similar ones and a draw of the others.

SMILES | CRFBP-R2 agonist | CRFR2-BP antag | TAAR1 agonist | TAAR1 antag | ANO1 block | TMEM16A act
CCOc1ccccc1NC(=O)c1ccccc1-c1nc(-c2ccccc2OC)no1 | 0 | -6 | 11 | 66* | i | i
COc1ccc(Nc2nnc(Cc3ccncc3)c3ccccc23)c(OC)c1 | -1 | -7 | 1 | 11 | i | i
Cc1cc(C(=O)NNC(=O)C(CCC(N)=O)NS(=O)(=O)c2ccc(Cl)cc2)c(C)o1 (configuration not stated) | 0 | 67* | 2 | -9 | . | i
CC(C)(C)S(=O)(=O)/C(C#N)=N/Nc1ccc(Cl)cc1 | 47 | 65* | 10 | 10 | i | i
COc1ccc(S(=O)(=O)N(C)C[C@H]2Oc3c(NC(=O)Nc4ccccc4)cccc3C(=O)N([C@H](C)CO)C[C@@H]2C)cc1 | -2 | -4 | 12 | 57* | . | .
Nc1nc(F)nc2c1ncn2[C@@H]1O[C@H](CO)[C@@H](O)[C@@H]1O | -1 | 50* | 1 | -17 | i | i
CS(=O)(=O)N1CCc2cc(-c3csc(NC(=O)Cc4ccccc4)n3)ccc21 | -1 | 6 | 12 | 26 | 25* | i
O=C(Nc1ccc(Oc2ccc(Cl)cc2)c(Cl)c1)c1cc(I)cc(I)c1O | 13 | 45 | 2 | 11 | 100* | -5.9*
C=CCOc1ccc(C2/C(=C(/O)c3ccc(OC)cc3)C(=O)C(=O)N2CCN2CCNCC2)cc1 (configuration not stated) | 2 | 11 | 2 | -22 | i | i
O=C(Cc1ccccc1)Nc1nc(-c2ccc(F)c(F)c2)cs1 | -2 | 10 | 5 | 56* | i | i
O=C1c2cccc(OCC(=O)N3CCCc4ccccc43)c2CCN1Cc1ccc(F)cc1 | 6 | -44 | 17 | 56* | i | i
CCOC(=O)C1C(C)=CC(=O)CC1c1ccco1 (configuration not stated) | 22 | 67* | -1 | 5 | i | i
CCc1ccccc1NC(=O)CNC(=O)c1ccc(-n2cncn2)c([N+](=O)[O-])c1 | -1 | -4 | 3 | -12 | i | i
Cn1c(=O)c2cc3ccccc3nc2n(C)c1=O | 21 | -6 | 0 | 14 | i | i
NC(=O)C1=C(c2ccccc2)c2ccccc2C1=O | 67* | -68 | 25 | 32 | . | -6.3*
CCCCCCCCNC1=CC(=O)CC(C)(C)C1 | -1 | -13 | 7 | -24 | i | i
COc1ccc(-c2noc([C@@H]3O[C@H](CO)[C@H](O)[C@H](O)[C@H]3O)n2)cc1OC | . | . | 3 | -24 | . | .
NC(Cc1ccc(C(F)(F)F)cc1)c1csc(Nc2ccccn2)n1 (configuration not stated) | . | . | 46* | 8 | . | .
O=C(NCc1ccc2c(c1)OCO2)c1c(F)c(F)c(F)c(F)c1F | -2 | 61* | 6 | 7 | i | i
O=C(Nc1cccc(Cl)c1)N(Cc1nc2ccccc2c(=O)[nH]1)C1CCCC1 | 1 | -18 | 15 | 15 | i | i
CCN(CC)c1ccc(/C=c2/sc3nnc(-c4ccccc4C)n3c2=O)cc1 | 133* | -194 | 17 | 13 | i | i
Nc1c(C(=O)C2CC2)sc2nc(-c3ccccc3)cc(C(F)(F)F)c12 | 238* | -350 | 20 | 2 | i | i
O=C(NC1CCCCC1)c1cc(-c2ccc(F)cc2)on1 | 3 | -6 | 0 | 4 | i | i
Cc1nccc(-c2cccc(N/N=C(\C#N)C(=O)c3ccccc3)c2)n1 | 1 | 15 | 3 | -21 | 100* | i
CCc1ccccc1NC(=O)NC(C)c1ccc2c(c1)OCO2 (configuration not stated) | -3 | 61* | 0 | -24 | i | i
SMILES | CRFBP-R2 agonist | CRFR2-BP antag | TAAR1 agonist | TAAR1 antag | ANO1 block | TMEM16A act
O=C(CN1CCN(S(=O)(=O)c2ccc3c(c2)OCCO3)CC1)Nc1cccc(F)c1 | 1 | 15 | 0 | 16 | . | i
CC(C)N1CCc2c(sc(NC(=O)c3ccc(S(=O)(=O)N4CCc5ccccc54)cc3)c2C(N)=O)C1 | 107* | -188 | . | . | i | i
COc1cc(C)c(C)cc1S(=O)(=O)NC1CC(C)(C)NC(C)(C)C1 | 1 | 1 | -1 | 9 | i | i
CC(C)c1ccc(NC(=O)C2(C)Cc3c(-c4ccc5c(c4)OCO5)ccnc3O2)cc1 (configuration not stated) | . | . | -1 | -12 | . | .
CCN(CCNC(=O)C1CCN(Cc2nc(-c3cccc(Cl)c3)oc2C)CC1)c1ccccc1 | 6 | -4 | 39* | -3 | i | i
N#Cc1cc(C(=O)c2ccccc2O)cn(-c2ccc(Cl)cc2)c1=O | 53* | -13 | 5 | 14 | i | i
CCN(CC)CCN(Cc1cc2cc(C)ccc2[nH]c1=O)C(=S)Nc1ccccc1 | -1 | -18 | 6 | -11 | i | i
COc1ccc(NC(=O)CS(=O)(=O)Cc2ccccc2)c([N+](=O)[O-])c1 | -1 | -4 | 0 | -4 | i | i
CC(=O)c1ccc(N2CCN(C(=O)Nc3ccc(F)cc3)CC2)cc1 | . | . | . | . | i | i
CCCc1nc2ccccc2c(C(=O)OCC(=O)Nc2ccc(S(=O)(=O)N3CCOCC3)cc2)c1CC | 3 | -22 | 12 | 22 | i | i
CC1=NN(c2ccccc2)C(=O)/C1=C/N(C)C | 0 | -3 | 2 | 9 | i | i
Cc1ccc(/C=C/C(=O)OCC(=O)N(C)c2c(N)n(Cc3ccccc3)c(=O)[nH]c2=O)o1 | 0 | -1 | 7 | -30 | . | .
C/C(N)=C(/C#N)C(=O)CSc1nn(-c2ccc(Cl)cc2)c(=S)s1 | 7 | 1 | 11 | 6 | i | i
Cc1ccc(NC(=O)Cn2sc3nc(C)cc(C)c3c2=O)c(Cl)c1 | 30 | -33 | 25 | -11 | i | i
COc1ccc(/C=N/NC(=O)c2ccccc2OC)cc1COc1ccccc1[N+](=O)[O-] | 1 | 4 | 1 | 51* | i | i
COc1cccc(CNn2cnnc2)c1OCc1ccc(F)cc1 | -1 | -8 | 2 | 11 | 100* | i

Screening results as filed in PubChem BioAssay.
